Series [1] deals with Polyamine deacetylase HDAC10 (Homo sapiens) (UniProt Q969S8). The experiment in a line: Inhibition of recombinant human HDAC10 expressed in SF9 baculoviral system at 10 uM using FAM-labeled acetylated peptide as substrate by EMSA relative to control. The method in brief: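 Full-length recombinant human HDACs from an Sf9 baculovirus system. Single-point screen at 10 μM by microfluidic mobility-shift assay with FAM-labeled acetylated peptide substrate. Buffer: 100 mM HEPES pH 7.5, 25 mM KCl, 0.1% BSA, 0.01% Triton X-100, 1% DMSO. % inhibition from product/(substrate + product) against no-inhibitor and no-enzyme controls.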
Background: In EMSA bound probe runs differently from free probe, usually more slowly.

The test system of series [2] is MV4-11. The experiment in a line: Cytotoxicity against human MV4-11 cells at 50 uM after 72 hrs by CellTiter-Blue assay. In kind it is functional, cell-based. The procedure, abridged:
(§1)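 Cells in 10% FBS medium, 10 000 cells/well, treated 24 h after plating. Twofold dilution series from a 50.0 μM top dose to 0.097656 μM, in triplicate, 0.5% DMSO vehicle. 72 h at 37 °C, 5% CO2. CellTiter-Blue for 1–4 h, fluorescence 560/590 nm. IC50 by nonlinear regression.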
Background: Resazurin is reduced to fluorescent resorufin, in cell work by metabolically active cells.

The subject of series [3] is MOLM-13. The series is described as follows: Cytotoxicity against human MOLM13 cells at 50 uM after 72 hrs by CellTiter-Blue assay. In kind it is functional, cell-based. The method in brief: as §1
Series [4] can be described thus: Stability of the compound in DMSO at 10 mM after 25 hrs in presence of reduced L-glutathione by HPLC analysis. In kind it is physicochemical. The conditions noted are these: 10000 µM. The method in brief: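 A 10 mM DMSO stock was mixed with 100-fold excess reduced glutathione in HEPES buffer, pH 7.4. Samples were analysed by reversed-phase HPLC at regular intervals, with UV at 254 nm. Decay of the parent compound was followed as loss of its peak area.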

In series [5] the test system is MDA-MB-231. The series is described as follows: Cytotoxicity against human MDA-MB-231 cells after 72 hrs by CellTiter-Blue assay. It is filed as functional, cell-based. To be noted: MDA-MB-231, 72 h. The procedure, abridged: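 MDA-MB-231 cells in DMEM with 10% FBS, 10 000 cells/well, treated after 24 h. Twofold dilutions from 50.0 μM, in triplicate, 0.5% DMSO vehicle. 72 h at 37 °C. CellTiter-Blue fluorescence read at 560/590 nm. IC50 by nonlinear regression.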

Series [6] is described as follows: Apparent permeability across basolateral to apical side in human Caco2 cells at 5 uM by LC-MS/MS analysis. It is filed as ADME, cell-based. To be noted: caco-2, 5 µM. The procedure, abridged: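 Caco-2 monolayer permeability run in duplicate. Monolayer integrity checked by TEER and Lucifer Yellow fluorescence (ex 485/em 530 nm). Papp measured apical-to-basolateral and basolateral-to-apical by LC-ESI-MS/MS with internal standards. Digoxin, prazosin and propranolol as controls.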

Series [7] is described as follows: Cytotoxicity against human […] cells assessed as reduction in tumor spheroid area after 72 hrs by Alamar Blue assay. It is filed as cell-based. The procedure, abridged: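 3D spheroids of patient-derived PDAC cells (tomato red) alone or with CAF19 cells, plus CAF cultures. Imaging read-outs: area is the μ2 of objects above a tomato red intensity threshold; intensity is summed red or green pixel fluorescence after background removal. n = 3–5.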

Series [8] in a line: Antitumor activity against mouse KPC cells allografted in immunocompetent C57BI/6 mouse assessed as mean survival time at 50 mg/kg, ip administered daily for 5 days per week for 1 month starting on day 7 post implantation (reference value: 29.5 days). In kind it is functional.
Series [9] in a line: Tmax in NSG mouse at 20 mg/kg, ip administered as single dose by HPLC-MS/MS analysis. In kind it is ADME, organism-based. To be noted: in vivo. The procedure, abridged:
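NSG mice received a single 20 mg/kg IP injection in Cremophor EL/EtOH (1:1, 4% final volume)/sterile saline. Tail-vein blood was taken at 0.5, 1, 2, 4, 8 and 24 h, and compound was quantified in plasma (n = 2).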

Series [10] can be described thus: Clearance in NSG mouse at 20 mg/kg, ip administered as single dose by HPLC-MS/MS analysis. To be noted: in vivo. In kind it is ADME, organism-based. The method in brief:
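NSG mice given a single 20 mg/kg IP dose in Cremophor EL/EtOH (1:1, 4% final volume)/sterile saline. Tail-vein blood at 0.5, 1, 2, 4, 8 and 24 h, n = 2. Drug quantified in serum/plasma. Half-life and clearance calculated assuming 100% bioavailability.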

Series [11] can be described thus: Bioavailability in NSG mouse at 20 mg/kg, ip administered as single dose by HPLC-MS/MS analysis. It is filed as ADME, organism-based. To be noted: in vivo.
Series [12] is described as follows: Toxicity in NSG mouse at 10 to 40 mg/kg, ip assessed as induction of body weight loss administered daily for 5 days by HPLC-MS/MS analysis. It is filed as organism-based. The conditions noted are these: in vivo, 120 h. The procedure, abridged: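 NSG mice were given 10 or 40 mg/kg IP once daily for 5 days (n = 6). Blood was drawn 5 h after the last injection for compound measurement. Toxicity was judged by percentage weight loss versus vehicle-treated mice.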

Structures are written as SMILES. The source made the active and inactive calls.

Chain of Polyamine deacetylase HDAC10 (Homo sapiens) (Q969S8 whole entry): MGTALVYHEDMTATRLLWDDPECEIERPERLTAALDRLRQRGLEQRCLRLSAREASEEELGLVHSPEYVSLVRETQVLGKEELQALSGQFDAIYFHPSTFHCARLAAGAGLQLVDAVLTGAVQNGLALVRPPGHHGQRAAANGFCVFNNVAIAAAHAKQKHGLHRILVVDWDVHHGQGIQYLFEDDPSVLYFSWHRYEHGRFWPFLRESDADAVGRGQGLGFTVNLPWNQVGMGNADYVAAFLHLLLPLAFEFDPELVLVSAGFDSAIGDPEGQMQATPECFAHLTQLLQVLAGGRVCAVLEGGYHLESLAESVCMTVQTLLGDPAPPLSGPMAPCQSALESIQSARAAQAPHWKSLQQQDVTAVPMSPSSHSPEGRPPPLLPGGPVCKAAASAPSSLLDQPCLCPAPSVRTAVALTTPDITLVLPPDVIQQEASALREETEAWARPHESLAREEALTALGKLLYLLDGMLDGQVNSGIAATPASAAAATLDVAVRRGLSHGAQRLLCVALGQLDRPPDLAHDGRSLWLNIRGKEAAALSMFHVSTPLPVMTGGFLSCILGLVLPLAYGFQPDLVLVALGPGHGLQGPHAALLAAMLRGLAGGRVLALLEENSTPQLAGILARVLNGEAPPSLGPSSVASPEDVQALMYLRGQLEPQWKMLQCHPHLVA

One may read the inhibition as the percentage by which the read-out fell short of the control. What is called IC50 is the concentration that inhibits the measured activity by half. The Papp is a coefficient for how fast a substance crosses the barrier. In general, Tmax refers to the time from dosing to the highest level. As usually defined, the CL/F is clearance divided by bioavailability, as obtained after extravascular dosing. For orientation: bioavailability means the share of a dose that reaches the circulation, judged against a reference dose that is usually intravenous. A low value points to poor availability. Regarding `CC(C)(C)c1ccc(CN(C(=O)CN(Cc2c(F)c(F)c(F)c(F)c2F)S(=O)(=O)c2ccc(F)cc2)c2ccc(C(=O)NO)cc2)cc1`, the inhibition in [1] turned out to be 70%. For the same molecule, the outcome in series [2] and in [3] was Active. Besides, the Stability result in [4] is “Stable”. Besides, the IC50 was 2.72 µM in [5] and 4.7 to 7.8 µM in series [7]. Also, the Papp in series [6] came to 1.02 ×10⁻⁶ cm/s. For the same molecule, the MST in series [8] was determined as 36.5 days. Further, the Tmax in series [9] is 30 min. Moreover, the CL/F in [10] was 0.0667 mL/min. This molecule yielded a bioavailability in series [11] of 100%. The Activity entry in [12] was “Non-Toxic”.

The values above are taken from ChEMBL document CHEMBL4400543, “Identification and Characterization of AES-135, a Hydroxamic Acid-Based HDAC Inhibitor That Prolongs Survival in an Orthotopic Mouse Model of Pancreatic Cancer” (J Med Chem, 2019).
